# According to ChEMBL document CHEMBL5346932, “Structure-activity relationships of actively FhuE transported rifabutin derivatives with potent activity against Acinetobacter baumannii” (Eur J Med Chem, 2023):
# Active and inactive are the calls of the source. No cut-off for these calls is given here.
# Tests used:
# [1] = tested on: Acinetobacter baumannii; assay: Antibacterial activity against Acinetobacter baumannii HUMC1 cultured in RPMI 1640 medium supplemented with 10% FCS assessed as bacterial growth inhibition incubated for 20 hrs by CLSI based microbroth dilution method; type: functional
# How it was run: (§1)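 CLSI broth microdilution in RPMI 1640 + 10% FCS in place of CAMHB. Compounds in 2-fold dilution series; inoculum 5×10^5 CFU/mL. Plates held static at 35 °C for 20 h. MIC read visually as the lowest concentration with no visible growth. […] is the reciprocal of this MIC.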
# [2] = tested on: Acinetobacter baumannii; assay: Antibacterial activity against Acinetobacter baumannii HUMC1 harboring FhuE deletion mutant assessed as bacterial growth inhibition incubated for 20 hrs by CLSI based microbroth dilution method; type: functional
# How it was run: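 Microbroth dilution per CLSI in RPMI 1640 + 10% FCS (in place of CAMHB). Compounds as 2-fold serial dilutions; inoculum 5×10^5 CFU/mL of previously described HUMC1-derived mutant strains. Incubated static at 35 °C for 20 h. MIC read visually as lowest concentration preventing visible growth.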
# [3] = tested on: Staphylococcus aureus; assay: Antibacterial activity against Staphylococcus aureus USA300 UAMS-1625 assessed as bacterial growth inhibition incubated for 20 hrs by CLSI based microbroth dilution method; type: functional
# How it was run: (§2)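 CLSI broth microdilution in CAMHB against S. aureus USA300 UAMS-1625. Compounds in 2-fold dilution series; inoculum 5×10^5 CFU/mL. Incubated without shaking at 35 °C for 20 h. MIC read visually as the lowest concentration preventing visible growth. Fold changes are relative to the rifabutin MIC.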
# [4] = tested on: Staphylococcus aureus; assay: Antibacterial activity against Staphylococcus aureus USA300 UAMS-1625 assessed as fold reduction in MIC incubated for 20 hrs by CLSI based microbroth dilution method relative to rifabutin; type: functional; how it was run: as §2
# [5] = tested on: Acinetobacter baumannii; assay: Antibacterial activity against Acinetobacter baumannii HUMC1 cultured in iron-limited RPMI medium supplemented with 10% FCS assessed as inverse MIC incubated for 20 hrs by CLSI based microbroth dilution method; type: functional; how it was run: as §1
# [6] = Inhibition of transcription in Acinetobacter baumannii HUMC1 using pVT784 as reporter plasmid preincubated for 30 mins followed by reporter plasmid addition and measured after 60 mins by Nano-Glo luciferase assay; type: functional
# How it was run: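 Cell-free transcription/translation used A. baumannii HUMC1 extract at 1.2 mg/mL, with extract from 2xYT+P culture after a run-off step and dialysis at pH 8.2. Compound was preincubated with extract for 30 min on ice. Reporter plasmid (0.5 nM) was then added and luminescence read after 60 min at 25 °C. Compounds were tested at 8 to 0.002 mg/L in triplicate. IC50 was fit from no-compound-normalized signal.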
# [7] = Drug accumulation in Acinetobacter baumannii HUMC1 cultured in iron-limited RPMI medium supplemented with 10% FCS measured per 5 ml of culture medium at 0.05 uM incubated for 10 mins by LC-MS/MS analysis; type: ADME; details: BLD = below limit of detection
# How it was run: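 5 mL of suspension was dosed from DMSO stocks (0.002–5 mM) and shaken at 150 rpm for 10 min at 37 °C. Cells were pelleted, washed, and lysed (sucrose/EDTA). LC-MS/MS MRM quantitation used caffeine-normalized standard curves in spiked lysate. Reported as amount per 5 mL; n≥2 independent replicates.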
# [8] = Acinetobacter baumannii, HUMC1, 20 h, read-out: MIC
# [9] = Acinetobacter baumannii, HUMC1, read-out: MIC
compound,measurement,setting,value
CO[C@H]1/C=C/O[C@@]2(C)Oc3c(C)c(O)c4c(c3C2=O)C2=NC3(CCCCC3)NC2=C(NC(=O)/C(C)=C\C=C\[C@H](C)[C@H](O)[C@@H](C)[C@@H](O)[C@@H](C)[C@H](OC(C)=O)[C@@H]1C)C4=O,MIC,[1]; [8],0.125 µg/mL
same,MIC,[2],0.5 µg/mL
CO[C@H]1/C=C/O[C@@]2(C)Oc3c(C)c(O)c4c(c3C2=O)C2=NC3(CCN(CC5CCCCC5)CC3)NC2=C(NC(=O)/C(C)=C\C=C\[C@H](C)[C@H](O)[C@@H](C)[C@@H](O)[C@@H](C)[C@H](OC(C)=O)[C@@H]1C)C4=O (stereo in doubt; form 1),Activity,[3],Active
CO[C@H]1/C=C/O[C@@]2(C)Oc3c(C)c(O)c4c(c3C2=O)C2=NC3(CCN(Cc5ccccc5)CC3)NC2=C(NC(=O)/C(C)=C\C=C\[C@H](C)[C@H](O)[C@@H](C)[C@@H](O)[C@@H](C)[C@H](OC(C)=O)[C@@H]1C)C4=O,MIC,[1]; [8],0.125 µg/mL
same,Activity,[3],Active
CCCCN1CCC2(CC1)N=C1C(=C3NC(=O)/C(C)=C\C=C\[C@H](C)[C@H](O)[C@@H](C)[C@@H](O)[C@@H](C)[C@H](OC(C)=O)[C@H](C)[C@@H](OC)/C=C/O[C@@]4(C)Oc5c(C)c(O)c(c1c5C4=O)C3=O)N2,MIC,[1]; [8],0.004 µg/mL
same,Activity,[3],Active
CO[C@H]1/C=C/O[C@@]2(C)Oc3c(C)c(O)c4c(c3C2=O)C2=NC3(CCN(CC5CC5)CC3)NC2=C(NC(=O)/C(C)=C\C=C\[C@H](C)[C@H](O)[C@@H](C)[C@@H](O)[C@@H](C)[C@H](OC(C)=O)[C@@H]1C)C4=O,MIC,[1]; [8],0.001 µg/mL
same,MIC,[2],0.5 µg/mL
same,Activity,[3],Active
CO[C@H]1/C=C/O[C@@]2(C)Oc3c(C)c(O)c4c(c3C2=O)C2=NC3(CCN(CCC(C)C)CC3)NC2=C(NC(=O)/C(C)=C\C=C\[C@H](C)[C@H](O)[C@@H](C)[C@@H](O)[C@@H](C)[C@H](OC(C)=O)[C@@H]1C)C4=O,MIC,[1]; [8],0.016 µg/mL
same,MIC,[2],0.5 µg/mL
same,Activity,[3],Active
CO[C@H]1/C=C/O[C@@]2(C)Oc3c(C)c(O)c4c(c3C2=O)C2=NC3(CCN(C(C)C)CC3)NC2=C(NC(=O)/C(C)=C\C=C\[C@H](C)[C@H](O)[C@@H](C)[C@@H](O)[C@@H](C)[C@H](OC(C)=O)[C@@H]1C)C4=O,MIC,[1]; [8],0.002 µg/mL
same,MIC,[2],0.5 µg/mL
same,fold change (FC),[4],2
COC(=O)[C@@H](C)N1CCC2(CC1)N=C1C(=C3NC(=O)/C(C)=C\C=C\[C@H](C)[C@H](O)[C@@H](C)[C@@H](O)[C@@H](C)[C@H](OC(C)=O)[C@H](C)[C@@H](OC)/C=C/O[C@@]4(C)Oc5c(C)c(O)c(c1c5C4=O)C3=O)N2,MIC,[1]; [8],0.125 µg/mL
same,MIC,[2],0.5 µg/mL
CCN1CCC2(CC1)N=C1C(=C3NC(=O)/C(C)=C\C=C\[C@H](C)[C@H](O)[C@@H](C)[C@@H](O)[C@@H](C)[C@H](OC(C)=O)[C@H](C)[C@@H](OC)/C=C/O[C@@]4(C)Oc5c(C)c(O)c(c1c5C4=O)C3=O)N2,MIC,[1]; [8],0.004 µg/mL
same,fold change (FC),[4],2
CCCN1CCC2(CC1)N=C1C(=C3NC(=O)/C(C)=C\C=C\[C@H](C)[C@H](O)[C@@H](C)[C@@H](O)[C@@H](C)[C@H](OC(C)=O)[C@H](C)[C@@H](OC)/C=C/O[C@@]4(C)Oc5c(C)c(O)c(c1c5C4=O)C3=O)N2,MIC,[1]; [8],0.004 µg/mL
same,MIC,[2],0.5 µg/mL
same,Activity,[3],Active
CO[C@H]1/C=C/O[C@@]2(C)Oc3c(C)c(O)c4c(c3C2=O)C2=NC3(CCN(C)CC3)NC2=C(NC(=O)/C(C)=C\C=C\[C@H](C)[C@H](O)[C@@H](C)[C@@H](O)[C@@H](C)[C@H](OC(C)=O)[C@@H]1C)C4=O,MIC,[1]; [8],0.016 µg/mL
same,fold change (FC),[4],2
COC(=O)CN1CCC2(CC1)N=C1C(=C3NC(=O)/C(C)=C\C=C\[C@H](C)[C@H](O)[C@@H](C)[C@@H](O)[C@@H](C)[C@H](OC(C)=O)[C@H](C)[C@@H](OC)/C=C/O[C@@]4(C)Oc5c(C)c(O)c(c1c5C4=O)C3=O)N2,MIC,[1]; [9],0.5 µg/mL
same,MIC,[2],0.5 µg/mL
CO[C@H]1/C=C/O[C@@]2(C)Oc3c(C)c(O)c4c(O)c(c(/C=N/N5CCN(C)CC5)c(O)c4c3C2=O)NC(=O)/C(C)=C\C=C\[C@H](C)[C@H](O)[C@@H](C)[C@@H](O)[C@@H](C)[C@H](OC(C)=O)[C@@H]1C [RIFAMPIN],1/MIC,[5],0.25 L/mg
same,MIC,[1]; [9],4 µg/mL
same,IC50,[6],0.07 µg/mL
same,Drug uptake,[7],Bld
CCOC(=O)N1CCC2(CC1)N=C1C(=C3NC(=O)/C(C)=C\C=C\[C@H](C)[C@H](O)[C@@H](C)[C@@H](O)[C@@H](C)[C@H](OC(C)=O)[C@H](C)[C@@H](OC)/C=C/O[C@@]4(C)Oc5c(C)c(O)c(c1c5C4=O)C3=O)N2,MIC,[1]; [8],8 µg/mL
CO[C@H]1/C=C/O[C@@]2(C)Oc3c(C)c(O)c4c(c3C2=O)C2=NC3(CCN(C5CCCCC5C)CC3)NC2=C(NC(=O)/C(C)=C\C=C\[C@H](C)[C@H](O)[C@@H](C)[C@@H](O)[C@@H](C)[C@H](OC(C)=O)[C@@H]1C)C4=O (stereo partly specified),MIC,[1]; [8],0.125 µg/mL
C#CCN1CCC2(CC1)N=C1C(=C3NC(=O)/C(C)=C\C=C\[C@H](C)[C@H](O)[C@@H](C)[C@@H](O)[C@@H](C)[C@H](OC(C)=O)[C@H](C)[C@@H](OC)/C=C/O[C@@]4(C)Oc5c(C)c(O)c(c1c5C4=O)C3=O)N2,MIC,[1]; [8],0.008 µg/mL
CO[C@H]1/C=C/O[C@@]2(C)Oc3c(C)c(O)c4c(c3C2=O)C2=NC3(CCN(C5CCCC5)CC3)NC2=C(NC(=O)/C(C)=C\C=C\[C@H](C)[C@H](O)[C@@H](C)[C@@H](O)[C@@H](C)[C@H](OC(C)=O)[C@@H]1C)C4=O (stereo in doubt; form 1),MIC,[1]; [8],≤ 0.002 µg/mL
same,fold change (FC),[4],2
CO[C@H]1/C=C/O[C@@]2(C)Oc3c(C)c(O)c4c(c3C2=O)C2=NC3(CCN(CCc5ccccc5)CC3)NC2=C(NC(=O)/C(C)=C\C=C\[C@H](C)[C@H](O)[C@@H](C)[C@@H](O)[C@@H](C)[C@H](OC(C)=O)[C@@H]1C)C4=O,MIC,[1]; [8],0.5 µg/mL
same,Activity,[3],Active
CO[C@H]1/C=C/O[C@@]2(C)Oc3c(C)c(O)c4c(c3C2=O)C2=NC3(CCN(CC(=O)N(C)C)CC3)NC2=C(NC(=O)/C(C)=C\C=C\[C@H](C)[C@H](O)[C@@H](C)[C@@H](O)[C@@H](C)[C@H](OC(C)=O)[C@@H]1C)C4=O,MIC,[1]; [8],0.5 µg/mL
CO[C@H]1/C=C/O[C@@]2(C)Oc3c(C)c(O)c4c(c3C2=O)C2=NC3(CCN(CCN5CCOCC5)CC3)NC2=C(NC(=O)/C(C)=C\C=C\[C@H](C)[C@H](O)[C@@H](C)[C@@H](O)[C@@H](C)[C@H](OC(C)=O)[C@@H]1C)C4=O,MIC,[1]; [8],1 µg/mL
CO[C@H]1/C=C/O[C@@]2(C)Oc3c(C)c(O)c4c(c3C2=O)C(=N)C(N)=C(NC(=O)/C(C)=C\C=C\[C@H](C)[C@H](O)[C@@H](C)[C@@H](O)[C@@H](C)[C@H](OC(C)=O)[C@@H]1C)C4=O,MIC,[1]; [8],0.5 µg/mL
COC(=O)CCCN1CCC2(CC1)N=C1C(=C3NC(=O)/C(C)=C\C=C\[C@H](C)[C@H](O)[C@@H](C)[C@@H](O)[C@@H](C)[C@H](OC(C)=O)[C@H](C)[C@@H](OC)/C=C/O[C@@]4(C)Oc5c(C)c(O)c(c1c5C4=O)C3=O)N2,MIC,[1]; [8],0.5 µg/mL
COCCN1CCC2(CC1)N=C1C(=C3NC(=O)/C(C)=C\C=C\[C@H](C)[C@H](O)[C@@H](C)[C@@H](O)[C@@H](C)[C@H](OC(C)=O)[C@H](C)[C@@H](OC)/C=C/O[C@@]4(C)Oc5c(C)c(O)c(c1c5C4=O)C3=O)N2,MIC,[1]; [8],0.016 µg/mL
CCC(C)(C)N1CCC2(CC1)N=C1C(=C3NC(=O)/C(C)=C\C=C\[C@H](C)[C@H](O)[C@@H](C)[C@@H](O)[C@@H](C)[C@H](OC(C)=O)[C@H](C)[C@@H](OC)/C=C/O[C@@]4(C)Oc5c(C)c(O)c(c1c5C4=O)C3=O)N2,MIC,[1]; [8],0.008 µg/mL
same,fold change (FC),[4],2
CO[C@H]1/C=C/O[C@@]2(C)Oc3c(C)c(O)c4c(c3C2=O)C2=NC3(CCN(C5CC5)CC3)NC2=C(NC(=O)/C(C)=C\C=C\[C@H](C)[C@H](O)[C@@H](C)[C@@H](O)[C@@H](C)[C@H](OC(C)=O)[C@@H]1C)C4=O (stereo in doubt; form 2),MIC,[1]; 20 h,0.001 µg/mL
